A short description of experiment [1]: In vivo inhibition of BCR signaling in female […] mouse assessed as B-cell function at 25 mg/kg, po administered for 24 hrs and measured after stimulation with anti-IgM for 18 h by flow cytometry analysis relative to control. The class given is functional, Splenocyte. Also on record: scale not given: the % may be the effect or the level left. In short, it runs like this:
(§1)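 Female C57BL/6 mice (5/group) received vehicle or 25 mg/kg drug by oral gavage at time zero, with spleens taken at time points from 3 to 24 h. Splenocytes were stimulated ex vivo with goat anti-mouse IgM at 10μg/mL for 18 h at 37°C in 5% CO2, then Fc-blocked and stained for CD19 plus CD69, CD86 or phospho-S6(S235/236), with 7-AAD to exclude dead cells. Read-out was flow cytometry on >5,000 gated CD19+ cells, compared with vehicle.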
A general note: Flow cytometry measures light scatter and fluorescence of single cells or particles in a stream.

Experiment [2] has as its system Splenocyte. Description: In vivo inhibition of BCR signaling in female […] mouse assessed as change in phospho-S6 expression at 25 mg/kg, po administered and measured after stimulation with anti-IgM for 18 h by flow cytometry analysis. Format: functional, organism-based. In short, it runs like this: as §1
Experiment [3] deals with Splenocyte. Description: In vivo inhibition of BCR signaling in female […] mouse assessed as change in CD86 expression at 25 mg/kg, po administered and measured after stimulation with anti-IgM for 18 h by flow cytometry analysis. The class given is functional, organism-based. In short, it runs like this:
as §1

In experiment [4] the test system is Splenocyte. Description: In vivo inhibition of BCR signaling in female […] mouse assessed as CD69 expression at 2.9 mg/kg, po administered and measured after stimulation with anti-IgM for 18 h by flow cytometry analysis. Format: functional, organism-based. In short, it runs like this: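 Female C57BL/6 mice (5/group/dose) were gavaged orally with vehicle or drug at 0.1–30 mg/kg, and spleens were harvested after 3 h. Splenocytes were stimulated with anti-IgM at 10μg/mL for 18 h at 37°C in 5% CO2, then Fc-blocked and stained for CD19 and CD69, with 7-AAD marking dead cells. CD69 on CD19+ B-cells was read by flow cytometry, acquiring >5,000 gated CD19+ cells.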

The source made the active and inactive calls. No cut-off for these calls is given here.

As to `C=CC(=O)N1CCC[C@@H](n2nc(-c3ccc(Oc4ccccc4)cc3)c3c(N)ncnc32)C1` [IBRUTINIB], in experiment [1], the Activity is on record as approximately 70%. For the same compound, the result in experiment [2], in experiment [3] and in experiment [4] was Active.

These data come from ChEMBL document CHEMBL5678815 (Clin Cancer Res, 2017).
